Results reported in paper PMC12495087 (ESMO Open, 2025).

Test: phase I study BOS172738-01: safety and tolerability
Format: in vivo, human
In short: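 Patients received at least one dose of oral drug given once daily in 28-day cycles. Part A escalated 10–150 mg, by accelerated titration (dose doubling) and then 3+3 Fibonacci steps; part B used 75 mg. AEs were graded by CTCAE v4.03 from first dose to 31 days after last dose. DLTs counted in cycle 1. Missing causality was scored as related and missing grade as grade 3.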

[1] = any causality and grade, overall n = 117
[2] = overall total, n = 117, listed as BOS
[3] = part A, all dose levels, n = 67

## COc1cc2cc(-c3ccc(CC(=O)Nc4cc(C(C)(C)C(F)(F)F)no4)cn3)cnc2cc1OC [BOS172738]
BOS172738-treated patients
  grade ≥3 TEAE of either hypertension or liver enzyme elevations: 2%
All pooled 75 mg, n = 70
  Any TEAE: 70 (100) n (%)
  Any TEAE leading to BOS discontinuation: 13 (19) n (%)
  Any TEAE leading to BOS dose interruption: 46 (66) n (%)
  Any TEAE leading to BOS dose reduction: 14 (20) n (%)
  Any TEAE leading to study discontinuation: 9 (13) n (%)
  Any TEAE related to BOS leading to BOS discontinuation: 6 (9) n (%)
  Any TEAE related to BOS leading to study discontinuation: 2 (3) n (%)
  Any TEAE resulting in death: 3 (4) n (%)
  Any TEAE, grade ≥3: 57 (81) n (%)
  Serious TEAEs related to BOS: 4 (6) n (%)
  Serious TEAEs, any: 35 (50) n (%)
  TEAE related to BOS, CTCAE grade ≥3: Anemia: 4 (6) n (%)
  TEAE related to BOS, CTCAE grade ≥3: Asthenia: 1 (1) n (%)
  TEAE related to BOS, CTCAE grade ≥3: Blood creatinine phosphokinase increased: 14 (20) n (%)
  TEAE related to BOS, CTCAE grade ≥3: Diarrhea: 1 (1) n (%)
  TEAE related to BOS, CTCAE grade ≥3: Hypophosphatemia: 4 (6) n (%)
  TEAE related to BOS, CTCAE grade ≥3: Lymphopenia: 2 (3) n (%)
  TEAE related to BOS, CTCAE grade ≥3: Muscular weakness: 1 (1) n (%)
  TEAE related to BOS, CTCAE grade ≥3: Myositis: 0 n (%)
  TEAE related to BOS, CTCAE grade ≥3: Neutropenia: 2 (3) n (%)
  TEAE related to BOS, CTCAE grade ≥3: Neutrophil count decreased: 9 (13) n (%)
  TEAE related to BOS, any: 57 (81) n (%)
  TEAE related to BOS, grade ≥3: 34 (49) n (%)
[1]
  TEAE: anemia: 46 (39%) n (%)
  TEAE: aspartate aminotransferase increased: 48 (41%) n (%)
  TEAE: blood creatine phosphokinase increased: 72 (62%) n (%)
  TEAE: constipation: 30 (26%) n (%)
  TEAE: diarrhea: 41 (35%) n (%)
  TEAE: dyspnea: 34 (29%) n (%)
  TEAE: facial edema: 31 (26%) n (%)
  TEAE: fatigue: 33 (28%) n (%)
  TEAE: hypophosphatemia: 31 (26%) n (%)
Final data cut-off, 117 patients
  treatment discontinued due to TEAEs: 20%
In total
  myositis leading to dose interruption: 6%
In vivo
  severity of BOS172738-related TEAEs: mostly grade 1-2
overall
  TEAE resulting in death: dyspnea: 2%
  patients discontinued from the study due to BOS172738-related TEAEs: 4%
Overall n = 117
  deaths considered related to BOS172738: None
  serious TEAE related to BOS172738: muscular weakness: 3 (3%) n (%)
  serious TEAE related to BOS172738: myositis: 2 (2%) n (%)
  serious TEAE: anemia: 4 (3%) n (%)
  serious TEAE: dyspnea: 8 (7%) n (%)
  serious TEAE: pneumonia: 7 (6%) n (%)
Overall total, n = 117
  Any TEAE: 117 (100) n (%)
  Any TEAE leading to BOS discontinuation: 30 (26%) n (%)
  Any TEAE leading to BOS dose interruption: 78 (67%) n (%)
  Any TEAE leading to study discontinuation: 18 (15) n (%)
  Any TEAE related to BOS leading to BOS discontinuation: 16 (14%) n (%)
  Any TEAE related to BOS leading to study discontinuation: 5 (4) n (%)
  Any TEAE resulting in death: 11 (9%) n (%)
  Any TEAE, grade ≥3: 98 (84%) n (%)
  Serious TEAEs related to BOS: 16 (14%) n (%)
  Serious TEAEs, any: 67 (57%) n (%)
  TEAE related to BOS, CTCAE grade ≥3: Anemia: 10 (9%) n (%)
  TEAE related to BOS, CTCAE grade ≥3: Asthenia: 2 (2) n (%)
  TEAE related to BOS, CTCAE grade ≥3: Blood creatinine phosphokinase increased: 29 (25%) n (%)
  TEAE related to BOS, CTCAE grade ≥3: Diarrhea: 3 (3) n (%)
  TEAE related to BOS, CTCAE grade ≥3: Hypophosphatemia: 6 (5) n (%)
  TEAE related to BOS, CTCAE grade ≥3: Lymphopenia: 3 (3) n (%)
  TEAE related to BOS, CTCAE grade ≥3: Muscular weakness: 3 (3) n (%)
  TEAE related to BOS, CTCAE grade ≥3: Myositis: 2 (2) n (%)
  TEAE related to BOS, CTCAE grade ≥3: Neutropenia: 4 (3) n (%)
  TEAE related to BOS, CTCAE grade ≥3: Neutrophil count decreased: 12 (10%) n (%)
  TEAE related to BOS, any: 99 (85%) n (%)
  TEAE related to BOS, grade ≥3: 63 (54%) n (%)
[2]
  Any TEAE leading to BOS discontinuation: 30 (26) n (%)
  Any TEAE leading to BOS dose interruption: 78 (67) n (%)
  Any TEAE leading to BOS dose reduction: 29 (25) n (%)
  Any TEAE related to BOS leading to BOS discontinuation: 16 (14) n (%)
  Any TEAE resulting in death: 11 (9) n (%)
  Any TEAE, grade ≥3: 98 (84) n (%)
  Serious TEAEs, any: 67 (57) n (%)
  TEAE related to BOS, CTCAE grade ≥3: Anemia: 10 (9) n (%)
  TEAE related to BOS, CTCAE grade ≥3: Blood creatinine phosphokinase increased: 29 (25) n (%)
  TEAE related to BOS, CTCAE grade ≥3: Neutrophil count decreased: 12 (10) n (%)
  TEAE related to BOS, any: 99 (85) n (%)
  TEAE related to BOS, grade ≥3: 63 (54) n (%)
Part A, 75 mg cohort
  DLT event (one patient): blood creatine phosphokinase increased
Part A, 100 mg cohort
  DLT event (one patient): muscle weakness and blood creatine phosphokinase increased
Part A, 150 mg cohort
  DLT event (one patient): capillary leak syndrome
Part A, 10-150 mg orally once daily
  maximum tolerated dose (MTD): not reached
Part A, 10-150 mg orally once daily, cycle 1
  patients with dose-limiting toxicities: three
[3]
  Any TEAE: 67 (100) n (%)
  Any TEAE leading to BOS discontinuation: 23 (34) n (%)
  Any TEAE leading to BOS dose interruption: 45 (67) n (%)
  Any TEAE leading to BOS dose reduction: 19 (28) n (%)
  Any TEAE leading to study discontinuation: 11 (16) n (%)
  Any TEAE related to BOS leading to BOS discontinuation: 14 (21) n (%)
  Any TEAE related to BOS leading to study discontinuation: 4 (6) n (%)
  Any TEAE resulting in death: 9 (13) n (%)
  Any TEAE, grade ≥3: 57 (85) n (%)
  Serious TEAEs related to BOS: 12 (18) n (%)
  Serious TEAEs, any: 39 (58) n (%)
  TEAE related to BOS, CTCAE grade ≥3: Anemia: 7 (10) n (%)
  TEAE related to BOS, CTCAE grade ≥3: Asthenia: 2 (3) n (%)
  TEAE related to BOS, CTCAE grade ≥3: Blood creatinine phosphokinase increased: 19 (28) n (%)
  TEAE related to BOS, CTCAE grade ≥3: Diarrhea: 3 (4) n (%)
  TEAE related to BOS, CTCAE grade ≥3: Hypophosphatemia: 3 (4) n (%)
  TEAE related to BOS, CTCAE grade ≥3: Lymphopenia: 1 (1) n (%)
  TEAE related to BOS, CTCAE grade ≥3: Muscular weakness: 3 (4) n (%)
  TEAE related to BOS, CTCAE grade ≥3: Myositis: 2 (3) n (%)
  TEAE related to BOS, CTCAE grade ≥3: Neutropenia: 4 (6) n (%)
  TEAE related to BOS, CTCAE grade ≥3: Neutrophil count decreased: 5 (7) n (%)
